In ChEMBL document CHEMBL1151181, “New sesterterpenes from the Antarctic sponge Suberites sp” (2004):

Legend:
Assay type in all cases: functional
Candida albicans = test: Antimicrobial activity against Candida albicans at 25 ug by paper-disk method; details: read-out: IZ
Procedure, shortened: (§1)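 Paper-disk diffusion assay with 25 µg of compound per disk; activity read as diameter of the growth-inhibition zone in mm. The Streptococcus strain is given only as Streptococcus sp.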

Escherichia coli = test: Antimicrobial activity against Escherichia coli at 25 ug by paper-disk method; details: read-out: IZ; procedure, shortened: as §1
Bacillus subtilis = test: Antimicrobial activity against Bacillus subtilis at 25 ug by paper-disk method; details: read-out: IZ; procedure, shortened: as §1
Staphylococcus aureus = test: Antimicrobial activity against Staphylococcus aureus at 25 ug by paper-disk method; details: read-out: IZ; procedure, shortened: as §1
Streptococcus = test: Antimicrobial activity against Streptococcus at 25 ug by paper-disk method; details: read-out: IZ; procedure, shortened: as §1
K562 = test: Cytotoxicity against human K562 cells by MTT method; details: read-out: LC50 (the source's name)
Procedure, shortened: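 Human leukemia K562 cell line, MTT read-out; value expressed as LC50 in µg/mL.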

Compound | zone of inhibition at 25 µg/disc (Candida albicans) | zone of inhibition at 25 µg/disc (Escherichia coli) | zone of inhibition at 25 µg/disc (Bacillus subtilis) | zone of inhibition at 25 µg/disc (Staphylococcus aureus) | zone of inhibition at 25 µg/disc (Streptococcus) | CC50 (K562)
CC(=O)O[C@@H]1C=C(C)C(=O)C[C@H]1[C@@]1(O)CC[C@@H]2[C@@](C)(C[C@@H](OC(C)=O)[C@H]3C(C)(C)CCC[C@]23C)C1 | < 3 mm | < 3 mm | < 3 mm | < 3 mm | < 3 mm | –
CC(=O)O[C@@H]1C[C@@]2(C)CC(c3ccc(C)c(O)c3)=CC[C@H]2[C@@]2(C)CCCC(C)(C)[C@H]12 [SUBERIPHENOL] | < 3 mm | < 3 mm | < 3 mm | < 3 mm | < 3 mm | > 100 µg/mL
CC(=O)O[C@@H]1C[C@@]2(C)CC([C@@H]3CC(=O)C(C)=C[C@H]3O)=CC[C@H]2[C@@]2(C)CCCC(C)(C)[C@H]12 [SUBERITENONE C] | < 3 mm | < 3 mm | < 3 mm | < 3 mm | < 3 mm | > 100 µg/mL
